Results reported in the RNAGym collection of RNA variant scans (doi:10.1126/science.aae0568).
Variants at the floor of the assay were thinned out.

B1: tRNA (parent)
chain: GUUCCGUUGGCGUAAUGGUAACGCGUCUCCCUCCUAAGGAGAAGACUGCGGGUUCGAGUCCCGUACGGAACG

Variants of: B1
Assay: yeast fitness relative to wild type (ratio to wild type); higher = fitter; tRNA-Arg(CCU), competitive growth, 37 C, YPD
Procedure, shortened: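 Start and end populations of a pooled competition were compared by 100-nucleotide paired-end sequencing of gene amplicons. The Saccharomyces cerevisiae strains carried tRNA-Arg(CCU) gene variants at the native genomic locus, synthesised with a 3% per-site mutation rate at 69 sites, and competed in YPD at 37°C for 24 hours in six parallel replicates. Darwinian fitness relative to wild type was based on the change in genotype frequencies. Genotypes required ≥ 100 starting reads, and estimates < 0.5 were set to 0.5.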

Row | Variant | yeast fitness
1 | C11U U19G C27U C29G | ≤ 0.5
2 | G12A A21G C34U C62A A69U | ≤ 0.5
3 | G12A A15U G17A | ≤ 0.5
4 | G12A A15G G48C A57U | ≤ 0.5
5 | C11U G23C G58A A70U | 0.541
6 | G12A C33U G39C C66G | ≤ 0.5
7 | G12A A15C G58C | ≤ 0.5
8 | G12A C61G C62A A70G | ≤ 0.5
9 | C11U U26G G67C | ≤ 0.5
10 | G12A C49U C62A | 0.625
11 | G12A C22A C24A | ≤ 0.5
12 | C11U U13A U16A U54A | 0.711
13 | G12A A20G A21U A40G | ≤ 0.5
14 | G12A A20G U26C C31G C33U A42U G67C | ≤ 0.5
15 | C11U G12A | 0.998
16 | G12A C34A G51U G58A G63U | ≤ 0.5
17 | G12A A43U A45C G50C C60U | ≤ 0.5
18 | C11U G18C C29A G67C | ≤ 0.5
19 | G12A A20C | 0.875
20 | G12A A20G | 0.923
21 | C11U G25C A36U | 0.547
22 | G12A A15C C62U C66G | ≤ 0.5
23 | G12A A14C A20C A42G G44A | ≤ 0.5
24 | C11U U26A A36U | ≤ 0.5

Row | Variant | yeast fitness
25 | G12A A42G C66G G67C | ≤ 0.5
26 | C11U U19G A20U | 0.764
27 | G12A A20C A65U | 0.57
28 | C11U U28C C29G C60A | ≤ 0.5
29 | C11U U19A G63C | 0.53
30 | G12A C31U U53A U54G G58C C62U | 0.635
31 | C11U U28A A69C | 0.58
32 | G12A C27U U32A | 0.702
33 | G12A G39A G68A | 0.528
34 | G12A C31A G38C A65G | ≤ 0.5
35 | C11U G50A A70U | 0.702
36 | C11U U35A G56C | ≤ 0.5
37 | G12A A20C C24G U54A C60G C66U | ≤ 0.5
38 | G12A C30A C31G U54G | ≤ 0.5
39 | C11U U26C U47A G50A | ≤ 0.5
40 | C11U U16A C22A C24G A45U U47A | ≤ 0.5
41 | C11U U28A C62G | ≤ 0.5
42 | G12A C29A | 0.652
43 | G12A C29G | 0.61
44 | G12A C34A G52C C60A | ≤ 0.5
45 | C11U U13C A15G C46A | 0.631
46 | G12A C30G A40C | ≤ 0.5
47 | C11U U35C A36U C46U G51A | ≤ 0.5
48 | C11U C66G | 0.745

Row | Variant | yeast fitness
49 | G12A C30U C46G | ≤ 0.5
50 | C11U U13A G25A U28A C31A A43C C60G C61G C62U | 0.581
51 | G12A G25A U32C | 0.749
52 | G12A G18A U19C C55U A57C G58C | 0.638
53 | C11U G50C C61U | 0.581
54 | C11U U54C A57G | 0.553
55 | C11U U28A | 0.682
56 | C11U G39C C62U G63C | ≤ 0.5
57 | G12A G17C C46U | ≤ 0.5
58 | G12A A15U C24G G63C | ≤ 0.5
59 | G12A A21G A40U G67U | ≤ 0.5
60 | G12A C46A | 1.05
61 | C11U G50A G56A | 0.781
62 | G12A C24G A40C A43C C46U C62A | ≤ 0.5
63 | C11U U26A A43U A65C A70G | ≤ 0.5
64 | C11U G18C C31A | ≤ 0.5
65 | G12A A21C C31U | ≤ 0.5
66 | G12A C49A G68A | ≤ 0.5
67 | G12A A21G A40U | 0.564
68 | C11U U13C C29U A37C C46A | ≤ 0.5
69 | G12A C61A G67A | ≤ 0.5
70 | G12A C33U A36C C55G | ≤ 0.5
71 | G12A G17C | 0.661
72 | C11U U59A A69C | 0.537

Row | Variant | yeast fitness
73 | C11U G17A G48A G51C C60A U64C | 0.623
74 | G12A C22G | 1
75 | G12A C55U G63C | ≤ 0.5
76 | G12A C29G A65U | 0.58
77 | G12A C31U C61G | 0.543
78 | G12A G23C | 0.733
79 | G12A C27U A37C A45G | ≤ 0.5
80 | G12A A21G C46G G51A G67C | ≤ 0.5
81 | G12A A21G C46G G51A A69U | ≤ 0.5
82 | C11U U16C G25A | 0.9
83 | C11U U16C U19C C62U A70G | 0.524
84 | G12A C60A G67A | 0.68
85 | G12A C49A U54A | ≤ 0.5
86 | G12A A21G G44A C46U A69C | 0.507
87 | G12A A14U A21U U32G A37G A45G C55A | ≤ 0.5
88 | C11U U13C U28C A42U C55A G56A | ≤ 0.5
89 | G12A C24G A40C A43C C46U C49U G68C A69U | ≤ 0.5
90 | C11U U13C C29U A37C U54A C62U G68A | ≤ 0.5
91 | C11U U28C G44C | 0.557
92 | G12A C27U C30G C55U A57C | 0.547
93 | G12A A20U A42C | 0.692
94 | C11U U19C G67C | 0.566
95 | C11U U53C A57C | ≤ 0.5
96 | C11U G39A A40U | 0.673

Row | Variant | yeast fitness
97 | C11U G38C G48A | 0.57
98 | G12A A43G G48C | 0.568
99 | G12A C27U A36C A42U C46U | ≤ 0.5
100 | C11U G25C C31U | 0.679
101 | G12A A20C C29A | ≤ 0.5
102 | C11U U19G A65C | 0.696
103 | C11U U26G U32A A43C U53C A70U | ≤ 0.5
104 | G12A C24A U26G A43C C62G G63A C66G A69G | ≤ 0.5
105 | G12A A43U A45C | ≤ 0.5
106 | G12A C24U C27A | 0.575
107 | C11U G51C U59G | 0.534
108 | G12A A14C U16C C31U C49G C60A | ≤ 0.5
109 | G12A C31U G52A G56C | 0.569
110 | C11U G48A G51C C60A U64C | 0.887
111 | C11U U13C C24A U47A | ≤ 0.5
112 | C11U G38C | 0.715
113 | G12A G18C C29U | 0.599
114 | C11U G12A C31U U53C A65C | ≤ 0.5
115 | G12A G25A G68C | 0.645
116 | C11U G18A A37G | ≤ 0.5
117 | C11U G23C C31G C60G A65U | ≤ 0.5
118 | G12A C24A A36U A37G C61U G67U | ≤ 0.5
119 | C11U G56A | 0.901
120 | G12A C33A | 0.644

Row | Variant | yeast fitness
121 | C11U U32G U53A C55U C61U | ≤ 0.5
122 | G12A G25A G52A | 0.583
123 | G12A A57C | 0.618
124 | G12A A21G G39A A45G G50A A69U | ≤ 0.5
125 | G12A C24G U35A A36G A40C G67A | ≤ 0.5
126 | G12A C55A | 0.6
127 | G12A C55G | 0.639
128 | C11U G25A C62G | 0.569
129 | G12A C24A A36C C61U G67U | 0.615
130 | G12A A42U | 0.856
131 | G12A A42C | 0.89
132 | C11U G48U | 0.853
133 | C11U G48C | 0.882
134 | C11U G12A C27U G52A C62U | ≤ 0.5
135 | C11U G25A C29U G67A A70U | ≤ 0.5
136 | C11U U13C A43C | 0.682
137 | C11U U16C U19C | 0.929
138 | G12A C46U C62U | 0.732
139 | C11U U19C U59C C61A | ≤ 0.5
140 | G12A A37U A42C | 0.559
141 | G12A C27G U32G C60A | ≤ 0.5
142 | G12A C31U | 0.919
143 | C11U U53A C62A | ≤ 0.5
144 | C11U U53C | 0.652

Row | Variant | yeast fitness
145 | C11U G17A U35A G38A C61G | ≤ 0.5
146 | G12A C24A A36U | 0.666
147 | G12A A15C C62G A65C | ≤ 0.5
148 | C11U G17A | 0.961
149 | G12A C33U A36C | 0.563
150 | C11U U13G U19A C22G G25A A69U | ≤ 0.5
151 | G12A C49U G58A | 0.7
152 | G12A C31U C61U A70G | 0.541
153 | C11U U32G C62A | 0.618
154 | C11U G12A G44C C46U | 0.575
155 | G12A A20U G23C U32C A69G | ≤ 0.5
156 | C11U G17C C30A C33G C61U | 0.581
157 | C11U U19C C22G G25C C33U G39C C62G | ≤ 0.5
158 | G12A C33A G51C | ≤ 0.5
159 | G12A A70U | 0.99
160 | G12A A70G | 1.02
161 | C11U G67U | 0.846
162 | C11U G67A | 0.816
163 | C11U G48A G51C C61A A65C | ≤ 0.5
164 | C11U U35C A70G | 0.641
165 | C11U G18C C33G G44A C46G C66U | 0.606
166 | G12A C33A U54G A70C | 0.541
167 | G12A C24U C49G G56C G58A | ≤ 0.5
